Columns and labels:
[1] = system: Hypothalamus; test: Drug uptake in Sprague-Dawley rat hypothalamus at 25 uCi, iv after 2 mins by gamma counter; format: ADME, organism-based; settings: in vivo
Procedure, shortened: (§1)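 Normal male Sprague-Dawley rats were given 25 µCi of the 18F-tracer via the femoral vein. Rats (n = 5 per time point) were sacrificed at 2, 60, 120 or 180 min post-injection. Brain regions were dissected and weighed, and radioactivity was gamma-counted. Values are %ID/g, calculated against diluted aliquots of the injected dose, as mean ± S.D.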

[2] = system: Cortex; test: Drug uptake in Sprague-Dawley rat cortex at 25 uCi, iv after 180 mins by gamma counter; format: ADME, organism-based; settings: in vivo, 3 h; procedure, shortened: as §1
[3] = system: Nucleic Acid; test: Ratio of drug uptake in striatum to cerebellum in Sprague-Dawley rat at 25 uCi, iv after 2 mins; format: ADME, organism-based; settings: in vivo
Procedure, shortened: (§2)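 Region-to-cerebellum uptake ratios were calculated from %ID/g values (n = 5 rats per time point). These came from normal male Sprague-Dawley rats given 25 µCi of the 18F-tracer through the femoral vein and dissected at 2, 60, 120 or 180 min. Tissue was gamma-counted, and cerebellum served as the non-target background region.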

[4] = system: Nucleic Acid; test: Ratio of drug uptake in cortex to cerebellum in Sprague-Dawley rat at 25 uCi, iv after 180 mins; format: ADME, organism-based; settings: in vivo, 3 h; procedure, shortened: as §2
[5] = Drug uptake in Sprague-Dawley rat putamen at 2.5 mCi, iv after 60 mins post injection measured by autoradiographic technique; format: ADME, organism-based; settings: in vivo, 1 h
Procedure, shortened: (§3)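 For ex vivo autoradiography, normal Sprague-Dawley rats received 2.5 mCi of the 18F-tracer intravenously and were sacrificed at 60 min post-injection. Brains were removed immediately, frozen and sectioned. Dried sections were exposed to film overnight in an autoradiographic cassette to map regional radioactivity.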

[6] = system: Hypothalamus; test: Drug uptake in Sprague-Dawley rat hypothalamus at 25 uCi, iv after 180 mins by gamma counter; format: ADME, organism-based; settings: in vivo, 3 h; procedure, shortened: as §1
[7] = system: Hippocampus; test: Drug uptake in Sprague-Dawley rat hippocampus at 25 uCi, iv after 180 mins by gamma counter; format: ADME, organism-based; settings: in vivo, 3 h; procedure, shortened: as §1
[8] = system: Cortex; test: Drug uptake in Sprague-Dawley rat cortex at 2.5 mCi, iv after 60 mins post injection measured by autoradiographic technique; format: ADME, organism-based; settings: in vivo, 1 h; procedure, shortened: as §3
[9] = system: Cortex; test: Drug uptake in Sprague-Dawley rat cortex at 25 uCi, iv after 120 mins by gamma counter; format: ADME, organism-based; settings: in vivo, 2 h; procedure, shortened: as §1
[10] = system: Striatum; test: Drug uptake in Sprague-Dawley rat striatum at 25 uCi, iv after 60 mins by gamma counter; format: ADME, organism-based; settings: in vivo, 1 h; procedure, shortened: as §1
[11] = system: Nucleic Acid; test: Ratio of drug uptake in hippocampus to cerebellum in Sprague-Dawley rat at 25 uCi, iv after 120 mins; format: ADME, organism-based; settings: in vivo, 2 h; procedure, shortened: as §2
[12] = system: Striatum; test: Drug uptake in Sprague-Dawley rat striatum at 2.5 mCi, iv after 60 mins post injection measured by autoradiographic technique; format: ADME, organism-based; settings: in vivo, 1 h; procedure, shortened: as §3
[13] = system: Nucleic Acid; test: Ratio of drug uptake in striatum to cerebellum in Sprague-Dawley rat at 25 uCi, iv after 180 mins; format: ADME, organism-based; settings: in vivo, 3 h; procedure, shortened: as §2
[14] = system: Striatum; test: Drug uptake in Sprague-Dawley rat striatum at 25 uCi, iv after 180 mins by gamma counter; format: ADME, organism-based; settings: in vivo, 3 h; procedure, shortened: as §1
[15] = system: Hypothalamus; test: Drug uptake in Sprague-Dawley rat hypothalamus at 25 uCi, iv after 120 mins by gamma counter; format: ADME, organism-based; settings: in vivo, 2 h; procedure, shortened: as §1
[16] = system: Nucleic Acid; test: Ratio of drug uptake in hypothalamus to cerebellum in Sprague-Dawley rat at 25 uCi, iv after 60 mins; format: ADME, organism-based; settings: in vivo, 1 h; procedure, shortened: as §2
[17] = system: Brain; test: Drug uptake in Sprague-Dawley rat brain at 25 uCi, iv after 120 mins by gamma counter; format: ADME, organism-based; settings: in vivo, 2 h; procedure, shortened: as §1
[18] = system: Striatum; test: Drug uptake in Sprague-Dawley rat striatum at 25 uCi, iv after 120 mins by gamma counter; format: ADME, organism-based; settings: in vivo, 2 h; procedure, shortened: as §1
[19] = Lipophilicity, log P of the compound; format: physicochemical; settings: octanol/water
[20] = system: Nucleic Acid; test: Ratio of drug uptake in hypothalamus to cerebellum in Sprague-Dawley rat at 25 uCi, iv after 2 mins; format: ADME, organism-based; settings: in vivo; procedure, shortened: as §2
[21] = system: Cerebellum; test: Drug uptake in Sprague-Dawley rat cerebellum at 25 uCi, iv after 2 mins by gamma counter; format: ADME, organism-based; settings: in vivo; procedure, shortened: as §1
[22] = system: Nucleic Acid; test: Ratio of drug uptake in cortex to cerebellum in Sprague-Dawley rat at 25 uCi, iv after 2 mins; format: ADME, organism-based; settings: in vivo; procedure, shortened: as §2
[23] = system: Nucleic Acid; test: Ratio of drug uptake in hippocampus to cerebellum in Sprague-Dawley rat at 25 uCi, iv after 60 mins; format: ADME, organism-based; settings: in vivo, 1 h; procedure, shortened: as §2
[24] = system: Cerebellum; test: Drug uptake in Sprague-Dawley rat cerebellum at 25 uCi, iv after 180 mins by gamma counter; format: ADME, organism-based; settings: in vivo, 3 h; procedure, shortened: as §1
[25] = system: Nucleic Acid; test: Ratio of drug uptake in hippocampus to cerebellum in Sprague-Dawley rat at 25 uCi, iv after 180 mins; format: ADME, organism-based; settings: in vivo, 3 h; procedure, shortened: as §2
[26] = system: Cortex; test: Drug uptake in Sprague-Dawley rat cortex at 25 uCi, iv after 60 mins by gamma counter; format: ADME, organism-based; settings: in vivo, 1 h; procedure, shortened: as §1
[27] = system: Hippocampus; test: Drug uptake in Sprague-Dawley rat hippocampus at 25 uCi, iv after 60 mins by gamma counter; format: ADME, organism-based; settings: in vivo, 1 h; procedure, shortened: as §1
[28] = system: Hippocampus; test: Drug uptake in Sprague-Dawley rat hippocampus at 25 uCi, iv after 120 mins by gamma counter; format: ADME, organism-based; settings: in vivo, 2 h; procedure, shortened: as §1
[29] = system: Nucleic Acid; test: Ratio of drug uptake in striatum to cerebellum in Sprague-Dawley rat at 25 uCi, iv after 120 mins; format: ADME, organism-based; settings: in vivo, 2 h; procedure, shortened: as §2
[30] = system: Cortex; test: Drug uptake in Sprague-Dawley rat cortex at 25 uCi, iv after 2 mins by gamma counter; format: ADME, organism-based; settings: in vivo; procedure, shortened: as §1
[31] = system: Hippocampus; test: Drug uptake in Sprague-Dawley rat hippocampus at 25 uCi, iv after 2 mins by gamma counter; format: ADME, organism-based; settings: in vivo; procedure, shortened: as §1
[32] = system: Nucleic Acid; test: Ratio of drug uptake in hypothalamus to cerebellum in Sprague-Dawley rat at 25 uCi, iv after 120 mins; format: ADME, organism-based; settings: in vivo, 2 h; procedure, shortened: as §2
[33] = system: Brain; test: Drug uptake in Sprague-Dawley rat brain at 25 uCi, iv after 2 mins by gamma counter; format: ADME, organism-based; settings: in vivo; procedure, shortened: as §1
[34] = system: Nucleic Acid; test: Ratio of drug uptake in cortex to cerebellum in Sprague-Dawley rat at 25 uCi, iv after 60 mins; format: ADME, organism-based; settings: in vivo, 1 h; procedure, shortened: as §2
[35] = system: Nucleic Acid; test: Ratio of drug uptake in striatum to cerebellum in Sprague-Dawley rat at 25 uCi, iv after 60 mins; format: ADME, organism-based; settings: in vivo, 1 h; procedure, shortened: as §2
[36] = system: Striatum; test: Drug uptake in Sprague-Dawley rat striatum at 25 uCi, iv after 2 mins by gamma counter; format: ADME, organism-based; settings: in vivo; procedure, shortened: as §1
[37] = system: Cerebellum; test: Drug uptake in Sprague-Dawley rat cerebellum at 25 uCi, iv after 60 mins by gamma counter; format: ADME, organism-based; settings: in vivo, 1 h; procedure, shortened: as §1
[38] = system: Hypothalamus; test: Drug uptake in Sprague-Dawley rat hypothalamus at 25 uCi, iv after 60 mins by gamma counter; format: ADME, organism-based; settings: in vivo, 1 h; procedure, shortened: as §1
[39] = system: Nucleic Acid; test: Ratio of drug uptake in cortex to cerebellum in Sprague-Dawley rat at 25 uCi, iv after 120 mins; format: ADME, organism-based; settings: in vivo, 2 h; procedure, shortened: as §2
[40] = system: Cerebellum; test: Drug uptake in Sprague-Dawley rat cerebellum at 25 uCi, iv after 120 mins by gamma counter; format: ADME, organism-based; settings: in vivo, 2 h; procedure, shortened: as §1
[41] = system: Brain; test: Drug uptake in Sprague-Dawley rat brain at 25 uCi, iv after 180 mins by gamma counter; format: ADME, organism-based; settings: in vivo, 3 h; procedure, shortened: as §1
[42] = system: Nucleic Acid; test: Ratio of drug uptake in hippocampus to cerebellum in Sprague-Dawley rat at 25 uCi, iv after 2 mins; format: ADME, organism-based; settings: in vivo; procedure, shortened: as §2
[43] = Drug uptake in Sprague-Dawley rat caudate at 2.5 mCi, iv after 60 mins post injection measured by autoradiographic technique; format: ADME, organism-based, Caudate nucleus; settings: in vivo, 1 h; procedure, shortened: as §3
[44] = system: Nucleic Acid; test: Ratio of drug uptake in hypothalamus to cerebellum in Sprague-Dawley rat at 25 uCi, iv after 180 mins; format: ADME, organism-based; settings: in vivo, 3 h; procedure, shortened: as §2
[45] = system: Brain; test: Drug uptake in Sprague-Dawley rat brain at 25 uCi, iv after 60 mins by gamma counter; format: ADME, organism-based; settings: in vivo, 1 h; procedure, shortened: as §1

In the case of `CN1C2CCC1[C@@H](CN(C(=O)OC(C)(C)C)c1cccc([18F])n1)[C@@H](c1ccc(Cl)cc1)C2` (stereo not given in full), the Drug uptake [1] is reported as 0.4 % ID/g, the Drug uptake [2] is reported as 0.03 % ID/g and the Ratio [3] is reported as 0.82. For the same compound, the Ratio [4] was 0.96, the Drug uptake [5] was “Active” and the Drug uptake [6] was 0.04 % ID/g. For the same compound, the Drug uptake [7] was 0.05 % ID/g, the Drug uptake [8] was “Active” and the Drug uptake [9] was 0.07 % ID/g. The Drug uptake [10] was 0.47 % ID/g, the Ratio [11] was 1.61 and the Drug uptake [12] was “Active”. It also gave a Ratio [13] of 3.14, a Drug uptake [14] of 0.09 % ID/g and a Drug uptake [15] of 0.06 % ID/g. It also gave a Ratio [16] of 1.24, a Drug uptake [17] of 0.07 % ID/g and a Drug uptake [18] of 0.12 % ID/g. It also gave a logP [19] of 1.88, a Ratio [20] of 0.81 and a Drug uptake [21] of 0.49 % ID/g. It also gave a Ratio [22] of 0.91, a Ratio [23] of 1.21 and a Drug uptake [24] of 0.03 % ID/g. For the same compound, the Ratio [25] was 1.81, the Drug uptake [26] was 0.28 % ID/g and the Drug uptake [27] was 0.28 % ID/g. The Drug uptake [28] was 0.08 % ID/g, the Ratio [29] was 2.54 and the Drug uptake [30] was 0.45 % ID/g. It also gave a Drug uptake [31] of 0.36 % ID/g, a Ratio [32] of 1.31 and a Drug uptake [33] of 0.4 % ID/g. For the same compound, the Ratio [34] was 1.21, the Ratio [35] was 2.02 and the Drug uptake [36] was 0.4 % ID/g. It also gave a Drug uptake [37] of 0.23 % ID/g, a Drug uptake [38] of 0.29 % ID/g and a Ratio [39] of 1.4. It also gave a Drug uptake [40] of 0.05 % ID/g, a Drug uptake [41] of 0.04 % ID/g and a Ratio [42] of 0.72. The Drug uptake [43] was “Active”, the Ratio [44] was 1.51 and the Drug uptake [45] was 0.26 % ID/g.

Reference: ChEMBL document CHEMBL1914398, “Synthesis and evaluation of novel N-fluoropyridyl derivatives of tropane as potential PET imaging agents for the dopamine transporter” (Bioorg Med Chem Lett, 2011)
